INS promoter act = activators of insulin promoter-driven GFP, primary screen, imaging, TRM-6 cells, eGFP reporter, cell count | plate-scaled: unstimulated 0, stimulated control 100 | activation, % at 2 µM | 130,000 tested, 0.81% active | AID 1296, 2008;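 active = activation at 2 µM above a set limit, confirmed on inspection of the cell images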;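 also: share of cells whose green reporter signal exceeds an intensity cutoff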
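System – human fetal islet-derived TRM-6 cells with tamoxifen-inducible insulin promoter–eGFP reporter · Amount – 1,000 cells per well · Schedule – overnight tamoxifen, then two-day compound incubation at 37 °C · Detection – high-content imaging of fixed cells with Hoechst nuclear stain · Read-out – percent cells above green-intensity threshold, converted to percent activation versus plate controls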
Hits are given with their value; . = inactive. The full list was thinned out, with hits kept by preference.

SMILES	INS promoter act
Clc1ccc(-c2nnc(COc3ncnc4sccc34)o2)cc1	.
COc1ccc(-c2c(=O)n(OCc3ccccn3)c3ccccc3[n+]2[O-])cc1OC	.
O=c1oc2ccccc2cc1-c1ccc(O)cc1O	.
COc1ccc(C(=O)NCC(=O)NCC(=O)OCC(=O)C(C)(C)C)cc1	.
COCCNC(=O)C(=O)NNC(=O)c1ccccc1OC	.
CC1(C)O[C@H]2OC([C@H](O)CON3C(=O)c4ccccc4C3=O)[C@H](O)[C@H]2O1 (stereo not given in full)	264
Cc1[nH]n2c(=O)c3c(nc2c1-c1ccccc1)CCC3	.
COCCCNC(=O)CN1C(=O)c2ccccc2C1=O	.
COc1ccc(C2(NC(C)=O)CCN(C(=O)c3cccs3)CC2)cc1	.
Oc1ccc(C=NC2CCCCC2)c(O)c1	.
CC1=C(C(=O)OCc2ccccc2)C(c2ccccc2OC(F)F)NC(=O)N1 (stereo not given)	300.0
O=C(NNc1ccc([N+](=O)[O-])cc1)C12CC3CC(CC(C3)C1)C2	.
O=C(N/N=C/c1c[nH]c2ccccc12)c1[nH]c2ccc(Br)cc2c1-c1ccccc1	.
Cn1c(SCC(=O)NC(c2ccccc2)c2ccccc2)nnc1-c1cccs1	.
CCNC(=O)CC1C(=O)N(c2ccc(F)cc2)C(=O)N1CCc1ccc(OC)cc1 (stereo not given)	154
CC(C)Cc1ccc(/C=C/C(=O)N2CCCCC2)cc1	.
CNC(=O)CNC(=O)Nc1ccc(Cl)c(Cl)c1	.
CCOc1ccc(N(CC(=O)Nc2ccccc2C(=O)N2CCOCC2)S(=O)(=O)c2ccc(F)cc2)cc1	.
O=C(CNC(=O)c1ccccc1)OCc1ccc([N+](=O)[O-])cc1	.
CO/C([O-])=N/c1c[n+](-c2ccc(Cl)cc2)no1	.
Cc1ccc(NC(=O)CSCC(=O)Nc2ncc3c(n2)CC(c2ccco2)CC3=O)cc1 (stereo not given)	.
COC(=O)C(Cc1cnc(Cl)s1)(C(=O)OC)c1ccccc1[N+](=O)[O-]	.
COCCC(=O)N1CCCC(C(=O)c2ccc(Oc3ccccc3)cc2)C1 (stereo not given)	541.7
Cn1c(Cc2ccccc2)nnc1SCc1ccc(C(=O)O)cc1	.
CCOC(=O)N1CCN(C(=S)Nc2cc(OC)c(OC)cc2C(=O)OC)CC1	.
SMILES	INS promoter act
O=C(COC(=O)[C@@H]1CC(O)CN1S(=O)(=O)c1ccc2c(c1)OCCO2)Nc1ccccc1F (stereo not given in full)	.
CC(=O)Nc1ccc(-n2cnnn2)cc1	512
CN(C)c1ccc(/C=N/NC(=O)C(=O)/C=C2\NC3(CCCC3)Cc3ccccc32)cc1	.
O=C(c1cccs1)N1CCN(Cc2ccccn2)CC1	.
O=C(c1ccccc1F)N1CCCC(c2ccccc2)C1 (stereo not given)	.
CC(C)N1CC=C2C(C#N)=C(N)C(C#N)(C#N)[C@H](c3ccoc3)[C@H]2C1	161.3
Cc1nc2ccc(NC(=O)CCS(=O)(=O)c3ccc(Cl)cc3)cc2s1	.
COc1cc(S(=O)(=O)NCC2OCCc3ccccc32)ccc1-n1cnnn1 (stereo not given)	.
COc1cccc(CNC(=O)CSc2ccc(-c3ccncc3)nn2)c1	.
O=c1oc2ccc(Br)cc2cc1S(=O)(=O)c1ccc(F)cc1	.
Cc1ccccc1N1C(=O)CC1(C#N)c1ccc(OCc2ccccc2)cc1 (stereo not given)	.
CC(C)NC(=O)COc1ccc(Cl)cc1Cl	.
CC(=O)c1sc(NC(=O)COc2ccc(Cl)cc2Cl)nc1C	290
O=C(CCn1c(=S)[nH]c2ccccc2c1=O)NCCc1ccc(Cl)cc1	.
COc1cccc(N2CCN(CC(=O)NC(=O)NCc3ccco3)CC2)c1	.
O=c1ccc(-c2ccc([N+](=O)[O-])cc2)nn1-c1ccccc1	.
CCOc1ccc(S(=O)(=O)N(CC(=O)N/N=C/c2cccs2)c2ccc(C)cc2)cc1	.
COC(=O)C1=C(C)N(c2ccccc2)C(=S)NC1c1ccccc1C(F)(F)F (stereo not given)	.
C(#Cc1ccccc1)C[N+]1(CC#Cc2ccccc2)CCCC1	.
CCC(C)(C)NC(=O)C(c1ccco1)N(C(=O)Cn1nnc2ccccc21)c1ccc2c(c1)OCO2 (stereo not given)	83
CCOC(=O)N1CCC(NC(=O)c2cn(-c3ccc(OC)cc3)c(=O)c3ccccc23)CC1	.
C=CC(=O)NC(C)(C)CCN1CCOCC1	.
CC(=O)OCC1OC(OC(C)=O)C(NC(=O)c2cccnc2)C(OC(C)=O)C1OC(C)=O (stereo not given)	.
O=C(CSc1nnc(-c2cccnc2)n1Cc1ccco1)NCc1ccc2c(c1)OCO2	285
Cc1nc2ccc(S(=O)(=O)NC(C(=O)NCc3cccs3)C(C)C)cc2s1 (stereo not given)	250
SMILES	INS promoter act
Fc1ccc(CSc2nncn2NCc2ccc3c(c2)OCO3)cc1	.
Cc1cc(NC(=O)CCC(=O)N(c2ccccc2)C(C(=O)NC2CCCC2)c2cccs2)no1 (stereo not given)	.
COc1ccc2cc(-c3cc(C(=O)OCC(=O)Nc4c(C)n(C)n(-c5ccccc5)c4=O)c4ccccc4n3)ccc2c1	325
CCc1c(C)sc(NC(=O)C2CCCO2)c1C#N (stereo not given)	.
CCOC(=O)N1CCC(NC(=O)Cc2ccc(-n3c(=O)[nH]c4ccccc4c3=O)cc2)CC1	500
O=C(c1ccncc1)N1CCN(C(=O)c2cccs2)CC1	.

From PubChem BioAssay
